Measurements collected from several papers.
Protocols differ between the studies behind these lines.
Target: Serine/threonine-protein kinase DCLK3 (DCLK3, Homo sapiens, UniProt Q9C098)
Residues used in one study (Q9C098 1-648): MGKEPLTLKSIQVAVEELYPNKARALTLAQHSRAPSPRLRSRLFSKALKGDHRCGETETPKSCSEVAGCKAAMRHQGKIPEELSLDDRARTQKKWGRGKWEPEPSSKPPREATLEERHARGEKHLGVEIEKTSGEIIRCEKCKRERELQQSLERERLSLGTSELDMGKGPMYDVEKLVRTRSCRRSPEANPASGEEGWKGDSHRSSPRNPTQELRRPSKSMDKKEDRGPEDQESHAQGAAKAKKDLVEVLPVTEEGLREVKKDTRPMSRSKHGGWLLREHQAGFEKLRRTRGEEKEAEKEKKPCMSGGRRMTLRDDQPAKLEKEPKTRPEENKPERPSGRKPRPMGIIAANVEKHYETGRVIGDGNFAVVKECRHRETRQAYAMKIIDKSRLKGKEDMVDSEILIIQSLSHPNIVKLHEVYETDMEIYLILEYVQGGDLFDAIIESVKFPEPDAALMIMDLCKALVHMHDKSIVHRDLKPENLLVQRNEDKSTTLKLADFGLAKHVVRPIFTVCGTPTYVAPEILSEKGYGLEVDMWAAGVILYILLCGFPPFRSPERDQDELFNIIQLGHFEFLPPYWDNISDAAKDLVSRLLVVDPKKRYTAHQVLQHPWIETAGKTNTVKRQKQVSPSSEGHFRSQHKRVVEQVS

Structure (SMILES) | assay | setting | remaining binding
COc1cnc(Nc2cccc(S(N)(=O)=O)c2)nc1N1CCN(c2ccccc2)CC1 | binding, competition with immobilised ligand | 1 µM | 71%
Cc1cnn2ncc(-c3ccnc(N(C)C)n3)c2c1 | binding | 1 µM | 93%
O=C(NCC1CCOCC1)c1n[nH]cc1NC(=O)c1c(F)cccc1F | binding, competition with immobilised ligand | 1 µM | 61%
CC1=C(C#N)[C@@H](c2ccc3[nH]nc(C)c3c2)C(C#N)=C(c2ccc(Cl)cc2)N1 | cell-free assay, competition with immobilised ligand | 1 µM | 71.3%
CCN1CCN(Cc2ccc(C(=O)Nc3ccc(C)c(Oc4ccc5c(c4)CC(=O)N5)c3)cc2C(F)(F)F)CC1 | binding, competition with immobilised ligand | 1 µM | 100%
C[C@H](c1cccc(C#N)c1)n1cc(Cl)cc(C(N)=O)c1=N | cell-free assay, competition with immobilised ligand | 1 µM | 99%
C[C@@H](c1ccc(-n2cnc3c(N)ncnc32)cc1)N1CCc2nn(C)c(Cc3ccccc3)c2C1=O | binding, competition with immobilised ligand | 0.1 µM | 85%
C[C@H]1CCN(c2nccc(-c3cnn4ncccc34)n2)C1 | binding | 1 µM | 93%
FC(F)(F)Oc1cccc(-c2cnc3ccc(-c4ccncc4)nn23)c1 | cell-free assay, competition with immobilised ligand | 5 µM | 100%
O=C(c1ccc(Nc2ncc(Cl)c(-c3ccc(Cl)s3)n2)cc1)N1CCC(N2CCCC2)CC1 | binding, competition with immobilised ligand | 1 µM | 14%
Cn1cc(Cl)c2c(Oc3c(F)cc(Nc4cc(Cl)nc(N)n4)cc3F)ccnc21 | cell-free assay, competition with immobilised ligand | 0.1 µM | 89%
CN(C)c1nccc(-c2cnc3ncccn23)n1 | binding | 1 µM | 76%
CN([C@@H]1CCc2c(CC(=O)O)c3ccccc3n2C1)S(=O)(=O)c1ccc(F)cc1 | cell-free assay, competition with immobilised ligand | 1 µM | 99%
Cc1cnc(Nc2ccc(C(=O)N3CCC(N4CCCC4)CC3)cc2)nc1-c1cc2ccccc2s1 | binding, competition with immobilised ligand | 1 µM | 0.5%
N[C@@H]1CCN(c2nccc(-c3cnn4ncccc34)n2)C1 | binding | 1 µM | 100%
O=C(NCCCN1CCOCC1)c1ccc(Nc2ncc(Cl)c(-c3ccc(Cl)s3)n2)cc1 | binding, competition with immobilised ligand | 1 µM | 1.9%
COc1ccnn2ncc(-c3ccnc(N(C)C)n3)c12 | binding | 1 µM | 100%
CCCCN(CCCC)C(=O)CN1C[C@@H](c2cc(OC)c3c(c2)OCO3)[C@H](C(=O)O)[C@H]1CC(C)(C)CCC | cell-free assay, competition with immobilised ligand | 1 µM | 100%
CNC(=O)[C@@H]1CC[C@@H](n2c(-c3ccc4cnccc4c3)nc3ccc(C(=O)NCc4cccc(C(N)=O)c4)cc32)C1 | binding, competition with immobilised ligand | 1 µM | 100%
CN(C)c1ncnc(-c2ccc3nc(Nc4cc(CN5CCN(C(=O)CC(F)(F)F)CC5)ccn4)[nH]c3c2)c1Cl | cell-free assay, competition with immobilised ligand | 1 µM | 92%
CC1CCCN1c1nccc(-c2cnn3ncccc23)n1 (stereo not drawn) | binding | 1 µM | 100%
